We go through three molecules from ChEMBL document CHEMBL4359902, “Development of novel chromeno[4,3-c]pyrazol-4(2H)-one derivates bearing sulfonylpiperazine as antitumor inhibitors targeting PI3Kα” (Eur J Med Chem, 2019).

The structures appear in SMILES notation.

The subject of series [1] is HCT-116. Briefly: Antitumour activity against human HCT116 cells xenografted in nude mouse assessed as tumour growth inhibition at 10 mg/kg, ig administered every 3 days for 3 weeks and measured after 3 weeks relative to control. The following applies: HCT-116, po, read-out: TGI. The class given is functional. A digest of the protocol: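 HCT-116 cells (5 × 10^6 per animal) injected into right flank of nude mice; at ~100 mm³ tumours, randomized into groups of 6. Dosed 10 mg/kg in 5% CMC-Na intragastrically every three days for three weeks; vehicle control 5% CMC-Na. Body weight and tumour size recorded every three days, volume = 0.5 × length × width²; tumours excised and weighed at end. Mean ± SD.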

Series [2] deals with Serine/threonine-protein kinase mTOR (Homo sapiens, UniProt P42345). The series can be described thus: Inhibition of mTOR (unknown origin).
The target in series [3] is Phosphatidylinositol 4,5-bisphosphate 3-kinase catalytic subunit alpha isoform (Homo sapiens, UniProt P42336). The series can be described thus: Inhibition of PI3Kalpha (unknown origin) using diC8-PI(4,5)P2 as substrate incubated for 3 hrs in presence of ATP by fluorescence polarization assay. In a few lines:
(§1)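 Fluorescence polarization competition assay, 10 μL reactions at pH 7: 2.5 mM MgCl₂, 5 mM HEPES, ATP, 10 mM DTT, 50 ng PI3K isoform, diC8-PI(4,5)P2 substrate. After 3 h at room temperature, reactions were chelator-quenched. Phosphoinositide binding protein and fluorophore-labelled tracer were added, then 1 h dark equilibration and polarization read.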

Another series deals with Huh-7. The series can be described thus: Antiproliferative activity against human HuH7 cells assessed as reduction in cell viability after 48 hrs by MTT assay. In kind it is functional, cell-based. To be noted: Huh-7, 48 h. A general note: Formazan colour is commonly taken as a measure of viable cells.
For series [4], the target named is Phosphatidylinositol 4,5-bisphosphate 3-kinase catalytic subunit gamma isoform (Homo sapiens, UniProt P48736). The series can be described thus: Inhibition of PI3Kgamma (unknown origin) using diC8-PI(4,5)P2 as substrate incubated for 3 hrs in presence of ATP by fluorescence polarization assay. A digest of the protocol: as §1
Sequence of Phosphatidylinositol 4,5-bisphosphate 3-kinase catalytic subunit gamma isoform (P48736 whole entry, canonical isoform): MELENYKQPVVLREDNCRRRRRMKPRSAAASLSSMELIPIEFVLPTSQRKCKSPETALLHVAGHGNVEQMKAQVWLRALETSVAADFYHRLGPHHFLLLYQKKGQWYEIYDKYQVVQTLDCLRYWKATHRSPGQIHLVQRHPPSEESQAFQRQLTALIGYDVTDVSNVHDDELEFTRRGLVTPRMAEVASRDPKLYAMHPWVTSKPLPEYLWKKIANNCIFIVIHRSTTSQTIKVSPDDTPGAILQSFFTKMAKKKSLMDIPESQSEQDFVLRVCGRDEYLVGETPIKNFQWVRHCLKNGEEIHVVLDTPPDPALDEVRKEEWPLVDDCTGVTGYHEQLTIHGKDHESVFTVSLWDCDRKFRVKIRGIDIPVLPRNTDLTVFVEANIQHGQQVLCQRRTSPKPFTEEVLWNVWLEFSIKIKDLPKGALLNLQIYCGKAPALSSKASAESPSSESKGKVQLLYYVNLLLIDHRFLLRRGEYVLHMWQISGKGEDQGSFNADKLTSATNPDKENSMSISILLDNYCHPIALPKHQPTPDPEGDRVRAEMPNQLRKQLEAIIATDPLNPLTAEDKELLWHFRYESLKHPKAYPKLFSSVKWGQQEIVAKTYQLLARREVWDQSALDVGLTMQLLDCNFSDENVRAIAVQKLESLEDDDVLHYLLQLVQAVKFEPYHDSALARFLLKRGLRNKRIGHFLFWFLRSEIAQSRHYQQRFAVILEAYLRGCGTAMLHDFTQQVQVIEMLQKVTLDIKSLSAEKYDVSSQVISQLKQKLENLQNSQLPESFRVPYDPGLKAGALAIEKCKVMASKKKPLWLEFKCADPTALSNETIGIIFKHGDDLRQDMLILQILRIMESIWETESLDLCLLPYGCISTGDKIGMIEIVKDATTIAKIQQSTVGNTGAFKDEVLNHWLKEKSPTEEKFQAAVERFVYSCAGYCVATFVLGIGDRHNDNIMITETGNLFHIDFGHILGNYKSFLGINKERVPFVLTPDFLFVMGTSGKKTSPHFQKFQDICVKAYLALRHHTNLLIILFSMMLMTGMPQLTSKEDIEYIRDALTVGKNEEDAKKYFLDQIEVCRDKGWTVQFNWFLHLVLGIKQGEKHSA
Background: In fluorescence polarisation assays a small probe gives low polarisation when free and higher when bound to something large.

Series [5] in a line: Cytotoxicity against human 293T cells. The class given is cell-based. The following applies: HEK-293T cells.
For a further series, the system named is A549. Briefly: Antiproliferative activity against human A549 cells assessed as reduction in cell viability after 48 hrs by MTT assay. The class given is functional, cell-based. The following applies: A549, 48 h.
The target in series [6] is Phosphatidylinositol 4,5-bisphosphate 3-kinase catalytic subunit beta isoform (Homo sapiens, UniProt P42338). The series can be described thus: Inhibition of PI3Kbeta (unknown origin) using diC8-PI(4,5)P2 as substrate incubated for 3 hrs in presence of ATP by fluorescence polarization assay. A digest of the protocol: as §1
Sequence of Phosphatidylinositol 4,5-bisphosphate 3-kinase catalytic subunit beta isoform (P42338 whole entry, canonical isoform): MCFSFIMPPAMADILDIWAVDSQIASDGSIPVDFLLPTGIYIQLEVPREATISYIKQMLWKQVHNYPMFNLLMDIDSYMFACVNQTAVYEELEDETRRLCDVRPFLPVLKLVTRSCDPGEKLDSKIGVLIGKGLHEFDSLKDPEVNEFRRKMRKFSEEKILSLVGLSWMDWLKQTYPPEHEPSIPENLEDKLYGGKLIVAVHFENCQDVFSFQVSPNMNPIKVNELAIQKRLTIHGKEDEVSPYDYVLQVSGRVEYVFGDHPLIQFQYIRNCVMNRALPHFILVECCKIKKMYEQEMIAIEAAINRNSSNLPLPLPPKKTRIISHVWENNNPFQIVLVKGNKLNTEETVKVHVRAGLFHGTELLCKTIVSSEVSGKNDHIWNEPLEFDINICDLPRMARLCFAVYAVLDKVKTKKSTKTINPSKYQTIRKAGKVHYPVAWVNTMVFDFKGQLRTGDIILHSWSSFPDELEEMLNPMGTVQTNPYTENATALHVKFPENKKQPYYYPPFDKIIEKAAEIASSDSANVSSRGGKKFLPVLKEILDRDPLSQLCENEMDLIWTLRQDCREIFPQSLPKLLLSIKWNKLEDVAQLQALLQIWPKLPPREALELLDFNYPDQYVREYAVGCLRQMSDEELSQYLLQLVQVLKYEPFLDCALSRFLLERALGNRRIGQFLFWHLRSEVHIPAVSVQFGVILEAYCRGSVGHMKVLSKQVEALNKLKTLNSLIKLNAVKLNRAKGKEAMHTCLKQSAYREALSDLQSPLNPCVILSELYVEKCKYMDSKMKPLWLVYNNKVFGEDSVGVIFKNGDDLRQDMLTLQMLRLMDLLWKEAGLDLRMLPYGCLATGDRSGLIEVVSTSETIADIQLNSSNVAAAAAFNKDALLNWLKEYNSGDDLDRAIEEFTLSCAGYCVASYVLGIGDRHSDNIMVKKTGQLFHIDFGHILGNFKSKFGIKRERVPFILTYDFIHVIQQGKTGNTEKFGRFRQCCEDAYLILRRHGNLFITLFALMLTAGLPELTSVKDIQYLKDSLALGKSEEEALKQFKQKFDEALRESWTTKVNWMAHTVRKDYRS
For series [7], the system named is HCT-116. Briefly: Antiproliferative activity against human HCT116 cells assessed as reduction in cell viability after 48 hrs by MTT assay. The class given is functional, cell-based. The following applies: HCT-116, 48 h.
For series [8], the target named is T1, Phosphatidylinositol 4,5-bisphosphate 3-kinase catalytic subunit delta isoform (Homo sapiens, UniProt O00329).
T1 sequence (O00329 whole entry): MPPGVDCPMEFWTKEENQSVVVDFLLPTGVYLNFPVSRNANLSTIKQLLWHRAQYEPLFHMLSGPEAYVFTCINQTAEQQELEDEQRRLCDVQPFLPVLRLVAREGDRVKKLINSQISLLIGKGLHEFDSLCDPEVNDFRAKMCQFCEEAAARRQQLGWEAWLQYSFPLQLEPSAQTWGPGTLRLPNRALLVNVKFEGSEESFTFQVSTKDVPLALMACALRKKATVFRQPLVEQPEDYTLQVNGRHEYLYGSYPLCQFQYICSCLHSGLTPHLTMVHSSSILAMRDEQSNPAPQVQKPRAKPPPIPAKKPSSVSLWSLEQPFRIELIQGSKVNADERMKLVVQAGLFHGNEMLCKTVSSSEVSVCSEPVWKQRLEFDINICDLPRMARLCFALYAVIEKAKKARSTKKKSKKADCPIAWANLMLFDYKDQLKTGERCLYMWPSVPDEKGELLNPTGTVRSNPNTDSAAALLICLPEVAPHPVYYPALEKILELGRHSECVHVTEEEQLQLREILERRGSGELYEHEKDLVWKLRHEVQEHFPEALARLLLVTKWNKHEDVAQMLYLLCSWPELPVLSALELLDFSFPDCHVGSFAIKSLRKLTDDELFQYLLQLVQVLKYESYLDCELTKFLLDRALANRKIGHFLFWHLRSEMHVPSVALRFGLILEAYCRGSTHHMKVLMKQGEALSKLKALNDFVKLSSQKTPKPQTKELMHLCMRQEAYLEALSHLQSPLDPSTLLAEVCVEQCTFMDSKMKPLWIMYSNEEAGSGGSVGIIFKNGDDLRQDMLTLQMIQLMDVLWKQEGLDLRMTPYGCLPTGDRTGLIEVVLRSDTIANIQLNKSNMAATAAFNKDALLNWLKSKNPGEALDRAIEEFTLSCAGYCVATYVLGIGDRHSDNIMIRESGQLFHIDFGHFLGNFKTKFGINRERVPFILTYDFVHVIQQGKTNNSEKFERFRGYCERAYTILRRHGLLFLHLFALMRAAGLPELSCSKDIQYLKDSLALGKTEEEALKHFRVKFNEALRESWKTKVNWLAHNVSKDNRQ
Briefly: Inhibition of PI3Kdelta (unknown origin) using diC8-PI(4,5)P2 as substrate incubated for 3 hrs in presence of ATP by fluorescence polarization assay. A digest of the protocol: as §1

In a further series the test system is HL-60. Briefly: Antiproliferative activity against human HL60 cells assessed as reduction in cell viability after 48 hrs by MTT assay. The class given is functional, cell-based. The following applies: HL-60, 48 h.

Sequence of Phosphatidylinositol 4,5-bisphosphate 3-kinase catalytic subunit alpha isoform (P42336 whole entry, canonical isoform): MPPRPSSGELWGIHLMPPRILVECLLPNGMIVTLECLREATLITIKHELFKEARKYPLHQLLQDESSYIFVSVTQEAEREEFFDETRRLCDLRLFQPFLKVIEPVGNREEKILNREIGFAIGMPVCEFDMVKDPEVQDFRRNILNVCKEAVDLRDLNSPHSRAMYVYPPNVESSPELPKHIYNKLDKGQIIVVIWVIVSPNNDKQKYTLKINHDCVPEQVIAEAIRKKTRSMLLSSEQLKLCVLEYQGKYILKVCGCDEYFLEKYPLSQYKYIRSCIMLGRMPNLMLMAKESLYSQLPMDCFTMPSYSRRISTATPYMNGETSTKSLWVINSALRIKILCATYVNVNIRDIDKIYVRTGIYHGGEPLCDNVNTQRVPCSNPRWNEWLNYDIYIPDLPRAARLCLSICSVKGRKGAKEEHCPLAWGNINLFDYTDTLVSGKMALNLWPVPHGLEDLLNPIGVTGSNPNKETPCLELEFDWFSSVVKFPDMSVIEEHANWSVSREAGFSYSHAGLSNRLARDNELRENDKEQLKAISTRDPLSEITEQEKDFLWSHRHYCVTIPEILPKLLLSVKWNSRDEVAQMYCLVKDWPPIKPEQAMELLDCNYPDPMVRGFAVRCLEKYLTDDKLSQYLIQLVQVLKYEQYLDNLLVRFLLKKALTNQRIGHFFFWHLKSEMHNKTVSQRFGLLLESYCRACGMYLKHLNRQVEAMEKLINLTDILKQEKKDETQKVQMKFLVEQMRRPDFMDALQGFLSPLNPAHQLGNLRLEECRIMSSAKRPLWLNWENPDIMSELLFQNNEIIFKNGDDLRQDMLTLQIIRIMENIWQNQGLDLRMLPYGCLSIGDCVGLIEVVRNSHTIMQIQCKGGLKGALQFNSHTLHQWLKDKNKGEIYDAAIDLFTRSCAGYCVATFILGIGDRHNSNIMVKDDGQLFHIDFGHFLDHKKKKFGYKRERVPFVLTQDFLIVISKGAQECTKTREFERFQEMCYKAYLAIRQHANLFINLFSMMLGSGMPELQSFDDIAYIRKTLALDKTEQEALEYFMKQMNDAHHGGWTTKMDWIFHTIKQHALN

One may read the IC50 as the concentration needed to halve the response being measured. As to `O=c1cc(N2CCOCC2)oc2c(-c3ccccc3)cccc12` [LY-294002], the inhibition in vivo at 10 mg/kg with HCT-116 [1] is 35.2%. In addition, the IC50 in [2] was over 10000 nM.

What is called CC50 is the concentration giving 50% cytotoxicity. Higher therefore signals better tolerance by the cells. On to `Cc1cc(C)c(S(=O)(=O)N2CCN(Cn3cc4c(=O)oc5ccccc5c4n3)CC2)c(C)c1`, for which the concentration for half-maximal inhibition (IC50) was 7440 nM in series [2]; 120 nM in series [3]; 300 nM in the series on Huh-7; 140 nM in [4]; 110 nM with A549; 410 nM in series [6]. In addition, the IC50 in the series with HCT-116 [7] was 90 nM; in [8], 230 nM; in the series on HL-60 it was 110 nM. This molecule returned a CC50 in series [5] of 354000 nM.

On to `O=c1oc2ccccc2c2nn(CN3CCN(S(=O)(=O)c4ccc(C(F)(F)F)cc4)CC3)cc12`, for which the IC50 in series [2] worked out at 8120 nM; in [3], 3840 nM; in the series on Huh-7, 2340 nM; in [4], 2300 nM; in the series with A549 it was 1150 nM; in [6], 5750 nM. The IC50 in the series on HCT-116 [7] is 840 nM; in series [8], 7510 nM; in the series with HL-60 it was 1100 nM. The CC50 in [5] came to 335000 nM.
